# Source: PubChem
# NALP1 inh: NALP1 inflammasome inhibitors in reconstituted yeast, colorimetric, S. cerevisiae, triplicate retest | S. cerevisiae NALP1/ASC/caspase-1 growth, X-gal OD620, 72 h | inhibition, % at 10 µM | 280,000 tested, 0.61% active; in the data active means inhibition mostly above about 24%, no sharp cut-off; inactive means mostly below about 32%
# NALP3 yeast inh: NALP3 inflammasome inhibitors in reconstituted yeast, primary screen, luminescence, uHTS; 330,000 tested, 0.39% active; inhibition, % at 10 µM; Yeast reconstituted NLRP3/ASC/caspase-1, beta-gal luminescence, 24 h; AID 2825, 2010;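 active means inhibition of 50% or more; inactive means inhibition below 50%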;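 further: plate controls were induced DMSO wells for no effect and uninduced yeast grown without galactose for full effect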
# ALR H2O2 inh: inhibitors of human ALR sulfhydryl oxidase, primary screen, biochemical, H2O2 detection, HRP-luminol luminescence, single point; inhibition, % (test concentration not listed); AID 485317, 2010; FAD-linked sulfhydryl oxidase ALR (Homo sapiens), P55789; 290,000 tested, 3.8% active; purified ALR, DTT oxidation;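 active means mean replicate inhibition above about 79%, with every replicate also reaching it, limit read from the data; inconclusive means only one of the two criteria met; inactive means mean below limit and not every replicate reaching it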
# Arrestin-AP2 inh: inhibitors of beta-arrestin/AP2 binding, primary screen, biochemical, GPCR trafficking, flow cytometry. beta-arrestin 1 C-terminal peptide binding to AP2 beta2-adaptin appendage (human). FITC-arrestin peptide / GST-AP2 beads; AP2 beta2 appendage carries R879A mutation. inhibition, % at 10 µM. 340,000 tested, 0.31% active. AID 504490, 2011;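 active means inhibition above a set limit, near 3 SD of compounds lacking own fluorescence, cut at about 54% in these data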;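 further: plate controls were DMSO wells for no effect and 5 µM unlabelled arrestin peptide for full effect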
#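 system = GST-tagged AP2 beta2-adaptin appendage (R879A) on 4 µm glutathione beads | reagent = FITC-labelled arrestin peptide probe, 50 nM final | schedule = compound with beads 12 min RT, then probe 1 h RT | signal = HyperCyt-sampled flow cytometry, FL1 channel, ex 488/em 535 nm | read-out = percent response from loss of bead-bound FITC fluorescence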
# PolyA inhibitor: polyadenylation inhibitors in yeast reporter cells, primary screen, luminescence, S. cerevisiae. S. cerevisiae SKY197-pL101 polyadenylation reporter, beta-gal luminescence; efflux-impaired pdr1/pdr3 knockout yeast; score 100 = 6 SD above DMSO. activity score, % at 12 µM. 300,000 tested, 0.02% active;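 active means lowest replicate activity score at least 50, where 100 means six control SD above control mean; inconclusive means lowest score under 50 but half or more replicates reach 50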;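 further: yeast exposed to compound for 9 h at 30 °C; higher score means more reporter readthrough which indicates perturbed polyadenylation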
# Pemphigus Ab inh: inhibitors of pemphigus antibody binding to DSG3, primary screen, biochemical, bead-based, flow cytometry, scFv-GFP; DSG3-coupled beads, scFv-anti-DSG3-GFP binding; hits give low values; binding (percent of control), % at 10 µM; 310,000 tested, 0.48% active;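 active means binding more than 3 SD below its plate's average and above zero; inconclusive means below that plate limit but binding exactly zero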;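 further: hits lower antibody fragment binding to DSG3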
# * marks the source's active call; other numbers are inactive results; ? = inconclusive; . = no result given. This is a sample that favours compounds with a hit; in the whole collection about 4.6% have one here.
SMILES,NALP1 inh,NALP3 yeast inh,ALR H2O2 inh,Arrestin-AP2 inh,PolyA inhibitor,Pemphigus Ab inh
CCc1ccc(-c2cc(C)no2)cc1S(=O)(=O)N1CCCN(Cc2ccc(F)cc2)C1,4,10,-3,-4,-4,?
COc1ccc(N2CCN(C(=O)COC(=O)/C=C/c3ccc(OC(F)F)cc3)CC2)cc1,.,-1,.,8,1,90*
COC(=O)C(C)Oc1ccc(-c2nccc(-c3ccccn3)n2)cc1 (stereo unspecified),0,-2,2,-3,7,103
Cc1cc(N2C(=O)C(O)=C(C(=O)c3cc4ccccc4o3)C2c2cccc(Br)c2)no1 (stereo unspecified),-1,10,98*,-8,-9,90
O=C1Nc2ccccc2N(O)N1c1cc(-c2ccccc2Cl)no1,38,-6,20,-13,1,104
CCN(c1ccc(NS(=O)(=O)c2cc(Cl)ccc2Cl)cc1)C(C)C,6,-8,?,0,6,104
O=C(CCN1CCc2ccccc2C(c2ccccc2)C1)c1ccc2c(c1)OCCO2 (stereo unspecified),70*,23,97*,-11,-18,98
O=C(CC1SC(N2CCCCC2)=NC1=O)Nc1cccc(C(=O)Nc2ncccc2O)c1 (stereo unspecified),.,16,49,-4,-17,107
COc1ccc(/C=C2\CN(Cc3ccccc3)C/C(=C\c3ccc(OC)c(O)c3)C2=O)cc1O,6,13,.,4,-12,93
COc1ccccc1N1CCN(C(=O)c2cc(=O)c3ccc(C)cc3o2)CC1,4,-10,99*,4,-19,113
CC(C)c1nnc(NC(=O)c2sc3ccccc3c2Cl)s1,8,20,98*,-1,-15,108
O=C(O)CCc1ccc(-c2ccc(F)cc2)n1NC(=O)c1ccco1,5,10,12,2,6,.
CNC(=O)[C@H]1O[C@@H](n2cnc3c(NCc4cccc(I)c4)ncnc32)[C@H](O)[C@@H]1O,.,3,82*,2,.,123
Cc1ccc(C(=O)NCC(=O)OC(C)C(=O)Nc2ccc(N3CCOCC3)cc2)s1 (stereo unspecified),-8,2,93*,7,14,94
O=C(Oc1c(-c2ccccc2)c(=O)n2c3c(cccc13)CC2)c1cccc([N+](=O)[O-])c1,8,-29,30,4,67*,95
O=C1CCC/C(=N/NC(=O)c2ccc(NS(=O)(=O)c3cccs3)cc2)C1,9,3,82*,-52,-5,98
Cc1ccc(-c2cc(-c3ccccc3)nc(N/N=C/c3cccnc3)n2)cc1,.,21,0,10,.,98
COC(=O)[C@]1(C)N[C@H](CN(C)C(=O)Nc2ccc(OC)cc2)[C@@H]2C(=O)N(Cc3ccccc3)C(=O)[C@@H]21,.,13,.,-6,.,98
COc1ccc(/C=N/NC(=O)c2cc[n+]([O-])cc2)cc1OC,8,3,2,-5,0,111
COc1ccc(-c2cc(C(=O)N/N=C(\C)c3cccnc3)c3ccccc3n2)c(OC)c1,2,5,34,-5,-11,104
N#Cc1ccc(N[C@@H]2CCN3C(=O)c4ccccc4[C@@H]3C[C@H]2O)cc1,.,.,.,0,.,99
CCN(CC)c1ccc2c(C)c(CO)c(=O)oc2c1,2,4,99*,-1,-11,104
Cc1ccc(NC(=S)NNc2ccc([N+](=O)[O-])cc2S(=O)(=O)Nc2ccccc2C(=O)O)cc1C,10,.,.,38,-10,98
CCc1ccc(-c2nc(CSCC(=O)N3CCN(c4ncccn4)CC3)c(C)o2)cc1,-5,4,97*,33,-16,96
Cc1cccc(-n2c(=O)c3ccccc3n3c(=S)[nH]nc23)c1C,-8,19,69,11,-24,99
SMILES,NALP1 inh,NALP3 yeast inh,ALR H2O2 inh,Arrestin-AP2 inh,PolyA inhibitor,Pemphigus Ab inh
Cc1ccc(-c2nc(CS(=O)CC(=O)NCc3ccccn3)c(C)o2)cc1 (stereo unspecified),-25,-12,100*,-7,2,99
O=C(Cc1cccs1)N/N=C\c1ccc(O)cc1,15,14,98*,21,-6,83
CCOC(=O)N/N=C/c1cn(CCCOc2ccccc2)c2ccccc12,22,5,.,-3,-12,97
Cc1cc(C(=O)N2CCN(S(C)(=O)=O)CC2)sc1-c1ccccc1,10,-9,-5,-3,8,86*
O=C(COC(=O)/C=C/c1ccccc1Cl)NCCNC(=O)COC(=O)/C=C/c1ccccc1Cl,-2,4,-1,10,-3,98
CCOc1cccc(C(=O)Nc2ccc(S(=O)(=O)Nc3cc(C)on3)cc2)c1,-6,6,-3,22,0,107
CC(Sc1nc2ccccc2n1C)C(=O)Nc1ccc(N2CCOCC2)cc1 (stereo unspecified),-6,13,95*,12,-5,102
S=C(Nc1ccccc1)N1CCC(Cc2ccccc2)CC1,8,46,.,12,-11,100
N#Cc1ccc(CSC2=NCCN2)cc1,-17,7,99*,7,-17,102
Cc1cccc(Oc2ccc(NC(=O)c3ccccc3C(=O)O)cc2)c1,.,26,98*,3,7,89
COc1ccc(C(=O)Nc2ccc(Cl)cc2C(=O)N2CCCC(C)C2)cc1OC (stereo unspecified),21,20,.,1,9,95
CCOC(=O)CSc1nc(-c2ccccc2)nc2ccc(C)cc12,2,11,-1,15,13,76*
CCOC(=O)N1CCN(C(=O)CCCCCn2c(=S)[nH]c3ccsc3c2=O)CC1,-3,18,93*,0,-7,102
C1=C(c2ccccc2)Nc2ncnn2C1c1ccccc1 (stereo unspecified),.,24,.,2,9,69*
COc1c(F)c(F)c(C(=O)O)c(Nc2ccc(C)cc2C)c1F,5,13,97*,-5,-4,102
C=CCN(Cc1ccc(Cl)s1)C(=O)c1cc(S(=O)(=O)N2CCOCC2)ccc1F,.,9,-9,-8,.,.
CCOc1ccc(/C=C/C(=O)c2cc(Br)ccc(=O)c2O)cc1,0,.,96*,-2,.,90
COc1ccc(S(=O)(=O)Cc2ccc(C(=O)N3CCN(c4ccccc4)CC3)o2)cc1,18,3,89*,0,8,105
CCOC(=O)c1ccc(S(=O)(=O)N2CCN(CCc3ccncc3)CC2)cc1,.,16,-3,3,.,98
COc1ccc(NC(=O)CC(c2ccco2)C(C)C)cc1 (stereo unspecified),5,21,12,-10,-7,101
CCC(C)c1ccccc1OCC(=O)NN1C(=O)c2ccccc2C1=O (stereo unspecified),16,18,2,20,-3,119
C#CCOc1ccc(/C=C2/C(=O)NN(c3ccc(F)cc3)C2=O)cc1OC,18,16,98*,-15,-5,108
COc1ccc(C(=O)Nc2ccc3[nH]ccc3c2)cc1OC,.,12,-15,-4,-3,85*
COc1ccccc1NC1CCCCC1NS(=O)(=O)c1ccccc1 (stereo unspecified),24,1,49,-1,8,106
CCC(C)(C)C1CCc2[nH]nc(C(=O)NCc3ccccn3)c2C1 (stereo unspecified),.,-6,3,26,.,101
